Experimental data as given in ChEMBL document CHEMBL1150828, “Antimalarial, cytotoxic, and antifungal alkaloids from Duguetia hadrantha” (J Nat Prod, 2001).
Values after ≈ are worked out from the molar mass of the structure shown. Active and inactive are the calls of the source. The calls are words filed in the database; no cut-off is given here.

Experiments:
SK-MEL = assay: Cytotoxicity against human SK-MEL cells after 2 to 7 days by neutral red assay; assay type: functional, cell-based
KB = assay: Cytotoxicity against human KB cells after 2 to 7 days by neutral red assay; assay type: functional, cell-based
BT-549 = assay: Cytotoxicity against human BT549 cells after 2 to 7 days by neutral red assay; assay type: functional, cell-based
SK-OV-3 = assay: Cytotoxicity against human SKOV3 cells after 2 to 7 days by neutral red assay; assay type: functional, cell-based
Staphylococcus aureus [1] = assay: Antibacterial activity against Staphylococcus aureus ATCC 6535 after 48 hrs by modified well microplate assay; assay type: functional, organism-based
How it was run: (§1)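 ATCC strains (C. albicans B311 #90028, C. neoformans #90113, S. aureus #6535, MRSA #33591) were tested in a modified 96-well microplate protocol. […] Amphotericin B and rifampin served as positive controls and DMSO as the negative control.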

Staphylococcus aureus [2] = assay: Antibacterial activity against methicillin-resistant Staphylococcus aureus ATCC 33591 after 48 hrs by modified well microplate assay; assay type: functional, organism-based; how it was run: as §1
Plasmodium falciparum [3] = assay: Antimalarial activity after 48 hrs against chloroquine-resistant Plasmodium falciparum W2 as LDH activity by Makler method; assay type: functional, organism-based; conditions: W2, 48 h
How it was run: (§2)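 Parasite lactate dehydrogenase (pLDH) assay adapted from Makler, run in 96-well microplates on two P. falciparum clones, W-2 and D-6 (D-6 chloroquine-sensitive). Chloroquine and artemisinin were positive controls, with DMSO as the vehicle control.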

[4] = Selectivity index, ratio of IC50 of african green monkey (Cercopithecus aethiops) Vero cells to IC50 for chloroquine-resistant Plasmodium falciparum W2; assay type: toxicity, cell-based; conditions: read-out: Ratio IC50
Plasmodium falciparum [5] = assay: Antimalarial activity after 48 hrs against chloroquine-sensitive Plasmodium falciparum D6 as LDH activity by Makler method; assay type: functional, organism-based; conditions: D6, 48 h; how it was run: as §2
[6] = Selectivity index, ratio of IC50 of african green monkey (Cercopithecus aethiops) Vero cells to IC50 for chloroquine-sensitive Plasmodium falciparum D6; assay type: toxicity, cell-based; conditions: read-out: Ratio IC50
Candida albicans = assay: Antifungal activity against Candida albicans B311 after 48 hrs by modified well microplate assay; assay type: functional, organism-based; conditions: B311, 48 h; how it was run: as §1
Cryptococcus neoformans [7] = assay: Antifungal activity against Cryptococcus neoformans ATCC 90113 after 48 hrs by modified well microplate assay; assay type: functional, organism-based; conditions: Cryptococcus neoformans, ATCC 90113, 48 h; for IC50: read-out: IC50; how it was run: as §1
Cryptococcus neoformans [8] = assay: Antifungal activity against Cryptococcus neoformans ATCC 90113; assay type: functional
[9] = biological target: Intercellular adhesion molecule (ICAM-1), Integrin alpha-L/beta-2 (Homo sapiens) (UniProt P20701+P05362+P05107); assay: Inhibition of LFA1/ICAM1-mediated aggregation of TPA-stimulated human HL60 cells pretreated 10 mins before TPA challenge measured after 16 hrs of PMA addition by microscopy; assay type: cell-based; conditions: HL-60
How it was run: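 HL-60 cells at 1 × 10^6 cells/mL preincubated 10 min with sample, then PMA 10 ng/mL added; plates kept in CO2 incubator and aggregation scored microscopically 16 h after PMA; MIC reported; cytochalasin B, anti-LFA-1 and anti-ICAM-1 antibodies as positive controls.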

[10] = Specific index, ratio of IC50 for human HL60 cells to MIC for LFA1/ICAM1 mediated aggregation in TPA-stimulated human HL60 cells; assay type: functional, HL-60
How it was run: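 Ratio of XTT IC50 in HL-60 cells (4 h XTT-PMS read after the aggregation assay) to the microscopic aggregation MIC of PMA (10 ng/mL)-stimulated HL-60 cells scored 16 h after PMA.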

HL-60 = assay: Cytotoxicity against human HL60 cells after 16 hrs by XTT/PMS assay; conditions: HL-60, 16 h
[11] = biological target: Intercellular adhesion molecule (ICAM-1), Integrin alpha-L/beta-2 (Homo sapiens, UniProt P05107+P05362+P20701); assay: Inhibition of LFA1/ICAM1-mediated CFSE-labeled TPA-stimulated human HL60 cell adhesion to ICAM1 expressing human HeLa cells after 45 mins by fluorescence analysis; assay type: cell-based
How it was run: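 CFSE-labelled HL-60 cells plus sample added onto confluent ICAM-1-expressing HeLa monolayers with PMA 50 ng/mL; 45 min at 37 °C in CO2 incubator; nonadherent cells washed off, remainder lysed in 1% Triton X-100; fluorescence at ex 496/em 519 nm; anti-ICAM-1 antibody and cytochalasin B positive controls.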

[12] = Specific index, ratio of IC50 for human HL60 cells to IC50 for LFA1/ICAM1-mediated CFSE-labeled TPA-stimulated human HL60 cell adhesion to ICAM1 expressing human HeLa cells
How it was run: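 Index = HL-60 XTT IC50 / adhesion IC50. XTT: HL-60 at 1 × 10^6 cells/mL, sample 10 min, then PMA 10 ng/mL for 16 h; then XTT 1 mg/mL with 25 µM PMS for 4 h at 37 °C, A450 (ref 630). Adhesion: CFSE-labeled HL-60 on confluent HeLa monolayers, PMA 50 ng/mL, 45 min at 37 °C; nonadherent cells washed off, remainder lysed in 1% Triton X-100, fluorescence ex 496/em 519 nm.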

[13] = Homo sapiens, KB, read-out: IC50
[14] = Staphylococcus aureus, ATCC 6535, 48 h
[15] = Staphylococcus aureus, ATCC 6535, 48 h, read-out: IC50
[16] = Staphylococcus aureus, ATCC 33591, 48 h, read-out: IC50

Chain of Intercellular adhesion molecule (ICAM-1), Integrin alpha-L/beta-2 (P20701 whole entry): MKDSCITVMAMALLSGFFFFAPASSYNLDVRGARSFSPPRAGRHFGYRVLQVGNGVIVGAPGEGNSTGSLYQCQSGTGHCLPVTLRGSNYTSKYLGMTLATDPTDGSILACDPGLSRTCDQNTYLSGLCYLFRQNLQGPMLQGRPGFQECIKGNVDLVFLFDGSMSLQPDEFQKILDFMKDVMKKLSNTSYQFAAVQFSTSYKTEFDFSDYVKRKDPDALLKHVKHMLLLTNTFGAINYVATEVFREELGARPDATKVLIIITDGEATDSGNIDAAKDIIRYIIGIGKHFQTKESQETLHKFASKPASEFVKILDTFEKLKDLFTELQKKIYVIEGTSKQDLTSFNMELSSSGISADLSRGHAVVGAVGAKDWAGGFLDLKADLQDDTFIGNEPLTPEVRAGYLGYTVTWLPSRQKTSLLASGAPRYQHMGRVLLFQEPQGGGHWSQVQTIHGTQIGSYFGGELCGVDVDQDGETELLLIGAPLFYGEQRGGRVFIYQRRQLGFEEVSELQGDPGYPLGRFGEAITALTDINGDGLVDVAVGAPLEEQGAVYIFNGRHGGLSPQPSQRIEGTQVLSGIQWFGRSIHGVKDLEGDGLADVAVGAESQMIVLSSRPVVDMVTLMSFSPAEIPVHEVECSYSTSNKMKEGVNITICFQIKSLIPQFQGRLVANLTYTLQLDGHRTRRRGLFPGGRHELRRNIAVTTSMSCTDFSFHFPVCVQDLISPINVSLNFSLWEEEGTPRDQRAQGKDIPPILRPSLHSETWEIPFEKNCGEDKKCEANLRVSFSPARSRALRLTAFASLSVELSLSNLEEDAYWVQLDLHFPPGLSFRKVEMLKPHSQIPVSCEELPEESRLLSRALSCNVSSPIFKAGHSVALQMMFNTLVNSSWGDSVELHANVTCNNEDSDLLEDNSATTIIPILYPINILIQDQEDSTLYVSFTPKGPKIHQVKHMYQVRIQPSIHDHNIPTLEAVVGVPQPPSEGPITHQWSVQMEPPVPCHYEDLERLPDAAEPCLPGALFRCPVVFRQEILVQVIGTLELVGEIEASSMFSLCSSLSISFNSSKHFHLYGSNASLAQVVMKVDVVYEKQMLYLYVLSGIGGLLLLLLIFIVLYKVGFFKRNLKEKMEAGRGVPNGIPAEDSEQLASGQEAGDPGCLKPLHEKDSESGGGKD
Chain of Intercellular adhesion molecule (ICAM-1), Integrin alpha-L/beta-2 (P05362 whole entry): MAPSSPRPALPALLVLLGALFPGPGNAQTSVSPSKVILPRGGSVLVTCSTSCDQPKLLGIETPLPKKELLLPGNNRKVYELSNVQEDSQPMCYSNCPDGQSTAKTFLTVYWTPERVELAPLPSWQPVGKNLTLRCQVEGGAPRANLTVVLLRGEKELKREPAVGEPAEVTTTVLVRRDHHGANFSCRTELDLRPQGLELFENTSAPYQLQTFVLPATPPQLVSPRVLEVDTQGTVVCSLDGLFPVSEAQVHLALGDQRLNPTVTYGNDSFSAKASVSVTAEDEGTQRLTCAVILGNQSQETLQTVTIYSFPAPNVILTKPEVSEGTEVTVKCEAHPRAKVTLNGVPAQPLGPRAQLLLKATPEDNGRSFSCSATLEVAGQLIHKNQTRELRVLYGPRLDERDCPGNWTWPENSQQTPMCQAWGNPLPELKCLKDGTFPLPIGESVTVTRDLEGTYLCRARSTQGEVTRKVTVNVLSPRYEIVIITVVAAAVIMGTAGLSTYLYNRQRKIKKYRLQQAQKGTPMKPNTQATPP
Chain of Intercellular adhesion molecule (ICAM-1), Integrin alpha-L/beta-2 (P05107 whole entry): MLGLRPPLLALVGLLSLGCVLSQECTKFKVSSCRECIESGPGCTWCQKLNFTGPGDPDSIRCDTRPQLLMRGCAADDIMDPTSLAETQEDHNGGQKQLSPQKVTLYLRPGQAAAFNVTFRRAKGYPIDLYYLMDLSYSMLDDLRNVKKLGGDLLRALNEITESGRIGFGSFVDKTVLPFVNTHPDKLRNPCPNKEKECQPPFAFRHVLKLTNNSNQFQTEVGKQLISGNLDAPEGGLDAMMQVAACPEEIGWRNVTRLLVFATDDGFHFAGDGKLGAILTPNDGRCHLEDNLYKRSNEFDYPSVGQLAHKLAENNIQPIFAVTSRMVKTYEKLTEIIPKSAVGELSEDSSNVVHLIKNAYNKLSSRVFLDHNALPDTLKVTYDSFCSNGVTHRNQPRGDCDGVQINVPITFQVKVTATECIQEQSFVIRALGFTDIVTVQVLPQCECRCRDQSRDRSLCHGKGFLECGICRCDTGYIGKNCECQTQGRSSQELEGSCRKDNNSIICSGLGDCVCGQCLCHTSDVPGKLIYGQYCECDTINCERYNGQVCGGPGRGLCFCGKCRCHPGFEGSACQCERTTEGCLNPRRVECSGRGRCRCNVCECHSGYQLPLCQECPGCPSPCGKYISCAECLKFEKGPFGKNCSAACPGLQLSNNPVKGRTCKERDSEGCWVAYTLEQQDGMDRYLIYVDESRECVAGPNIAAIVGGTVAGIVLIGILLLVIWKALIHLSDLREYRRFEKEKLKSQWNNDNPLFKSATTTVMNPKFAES

With `COc1cccc2c1C(=O)c1c(O)c3c(c(O)c1C2=O)C[C@@](O)(C(=O)CO)C[C@@H]3O[C@H]1C[C@H](N)[C@H](O)[C@H](C)O1` [DOXORUBICIN] the IC50 (SK-MEL) was less than 1.1 µg/mL, the IC50 (KB; [13]) was less than 1.1 µg/mL and the IC50 (BT-549; Homo sapiens, BT-549, read-out: IC50) was less than 1.1 µg/mL. It also gave an IC50 (SK-OV-3) of less than 1.1 µg/mL.
`CO[C@H]1/C=C/O[C@@]2(C)Oc3c(C)c(O)c4c(O)c(c(/C=N/N5CCN(C)CC5)c(O)c4c3C2=O)NC(=O)/C(C)=C\C=C\[C@H](C)[C@H](O)[C@@H](C)[C@@H](O)[C@@H](C)[C@H](OC(C)=O)[C@@H]1C` [RIFAMPIN] showed an MIC (Staphylococcus aureus [1]; [14]) of 0.02 µg/mL (≈ 0.0243 µM), an IC50 (Staphylococcus aureus [1]; [15]) of 0.01 µg/mL (≈ 0.0122 µM) and an MIC (Staphylococcus aureus [2]; Staphylococcus aureus, ATCC 33591, 48 h) of 0.312 µg/mL (≈ 0.38 µM). For the same compound, the IC50 (Staphylococcus aureus [2]; [16]) was 0.0025 µg/mL (≈ 0.00304 µM).
In the case of `O=c1[nH]cc(F)c(=O)[nH]1` [FLUOROURACIL], the IC50 (SK-MEL) is reported as 6.3 µg/mL (≈ 48.4 µM), the IC50 (KB; [13]) is reported as greater than 10 µg/mL and the IC50 (BT-549; bt-549) is reported as “Not Active”. For the same compound, the IC50 (SK-OV-3) was greater than 10 µg/mL.
With `COc1cnc2c3c(nccc13)C(=O)c1ccccc1-2` the IC50 (Plasmodium falciparum [3]) was 0.095 µg/mL (≈ 0.362 µM), the selectivity ratio [4] was greater than 50 and the IC50 (Plasmodium falciparum [5]) was 0.28 µg/mL (≈ 1.07 µM). The selectivity ratio [6] was greater than 17, the IC50 (SK-MEL) was greater than 10 µg/mL and the IC50 (KB; kb) was “Not Active”. The IC50 (BT-549; bt-549) was “Not Active”, the IC50 (SK-OV-3) was greater than 10 µg/mL and the IC50 (Candida albicans) was 3 µg/mL (≈ 11.4 µM). The MIC (Candida albicans) was 20 µg/mL (≈ 76.3 µM), the MIC (Cryptococcus neoformans [7]) was 3.12 µg/mL (≈ 11.9 µM) and the IC50 (Cryptococcus neoformans [7]) was 0.65 µg/mL (≈ 2.48 µM). For the same compound, the MIC (Staphylococcus aureus [1]; [14]) was 25 µg/mL (≈ 95.3 µM), the IC50 (Staphylococcus aureus [1]; [15]) was 15 µg/mL (≈ 57.2 µM) and the IC50 (Staphylococcus aureus [2]; [16]) was 20 µg/mL (≈ 76.3 µM). For the same compound, the MIC (Cryptococcus neoformans [8]) was 0.78 µg/mL (≈ 2.97 µM), the MIC [9] was 12.5 µg/mL (≈ 47.7 µM) and the Ratio [10] was 0.6. The IC50 (HL-60) was 7.2 µg/mL (≈ 27.5 µM).
`C=C1[C@@H](C)[C@H]2[C@H](Cc3ccccc3)NC(=O)[C@]23OC(=O)/C=C/[C@H](O)CCC[C@@H](C)C/C=C/[C@H]3[C@@H]1O` [CYTOCHALASIN B] showed an MIC [9] of 0.39 µg/mL (≈ 0.813 µM), a Ratio [10] of 76.9 and an IC50 [11] of 521 nM. For the same compound, the “Ratio IC50” value [12] was greater than 120 and the IC50 (HL-60) was greater than 30 µg/mL.
For `C[C@@H]1[C@H](O)[C@@H](C)/C=C/C=C/C=C/C=C/C=C/C=C/C=C/[C@H](O[C@@H]2O[C@H](C)[C@@H](O)[C@H](N)[C@@H]2O)C[C@@H]2O[C@](O)(C[C@@H](O)C[C@@H](O)[C@H](O)CC[C@@H](O)C[C@@H](O)CC(=O)O[C@H]1C)C[C@H](O)[C@H]2C(=O)O` [AMPHOTERICIN B], the IC50 (Candida albicans) was 0.011 µg/mL (≈ 0.0119 µM), the MIC (Candida albicans) was 0.02 µg/mL (≈ 0.0216 µM) and the MIC (Cryptococcus neoformans [7]) was 0.156 µg/mL (≈ 0.169 µM). For the same compound, the IC50 (Cryptococcus neoformans [7]) was 0.045 µg/mL (≈ 0.0487 µM), the IC50 (Staphylococcus aureus [1]) was “Not Active” and the MIC (Staphylococcus aureus [1]) was “inactive”. The IC50 (Staphylococcus aureus [2]) was “Not Active” and the MIC (Staphylococcus aureus [2]) was “inactive”.
